Bridges are numbered along the chain shown (N, C = ends). Where no end group is shown, it is not given here.
Assays:
[1] = test system: HCC-LM3 cells; experiment: Confocal fluorescence microscopy of probe binding to HCC-LM3 cells; assay type: cell-based, human; settings: 6 nM probe, 2 h incubation, Fig. 1B
Summary of the method: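 HCC-LM3 cells were grown on glass coverslips for 24 h, then incubated with 6 nM Cy7-labelled probe for 2 h and washed three times in PBS. They were fixed in 4% paraformaldehyde, permeabilised with 0.2% Triton X-100 and blocked with 5% BSA. Staining used rabbit anti-integrin α6 (1:250, overnight, 4°C), then fluorescein goat anti-rabbit (1:1,000, 1 h, 37°C), with DAPI for nuclei. Imaged by confocal microscopy.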

[2] = test system: orthotopic HCC lesions; experiment: NIRF imaging with Cy5 probe, orthotopic HCC mice; assay type: in vivo; settings: i.v., Supplementary Fig. 1
[3] = test system: integrin a6; settings: peptide identified by phage display; cited from earlier work
[4] = test system: H22 cells; experiment: CCK-8 in vitro cytotoxicity assay; assay type: cell-based, mouse; settings: 0 to 500 nM, 48 h or 72 h, Supplementary Fig. 3
Summary of the method: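 H22 mouse hepatoma cells grown in DMEM with 10% FBS and 1% pen/strep at 37°C, 5% CO2. Cells were seeded at 3×10^3 per well and left 24 h, then exposed to the Cy7-labelled peptide probe at 0–500 nM for 48 h or 72 h. CCK-8 reagent was then added for 2 h, and absorbance was read at 450 nm.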

[5] = test system: major organs; experiment: In vivo toxicity by H&E staining of major organs; settings: imaging dose; heart, spleen, lung, kidney, brain of H22 tumor-bearing nude mice vs control group, Supplementary Fig. 9
[6] = test system: subcutaneous HCC-LM3 tumor; experiment: NIRF imaging and ex vivo biodistribution, subcutaneous HCC-LM3 tumor model; assay type: in vivo; settings: mice, i.v., statement of the discussion
[7] = test system: subcutaneous HCC-LM3 tumors; experiment: Photoacoustic imaging, subcutaneous HCC-LM3 tumors; assay type: in vivo, mice; settings: after i.v. injection, 0 to 48 h
[8] = test system: orthotopic HCC-H22 tumors; experiment: NIRF imaging and biodistribution, orthotopic HCC-H22 tumor model; assay type: in vivo, mice; settings: orthotopic HCC-H22, tumor and major organs 48 h after injection, Fig. 3
Summary of the method: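 Nude mice carried orthotopic luciferase-tagged H22 liver lesions and received Cy7-labelled probe or Cy7-control peptide i.v. by tail vein. NIRF imaging used 740 nm excitation and a 780 nm filter. Mice were killed 48 h post-injection, and tumor, heart, liver, spleen, kidney, lung and brain were imaged ex vivo. Organ fluorescence intensity was quantified.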

[9] = test system: orthotopic HCC-LM3 tumors; experiment: NIRF imaging, orthotopic HCC-LM3 tumor model; assay type: in vivo, mice; settings: post-injection; sustained until 24 h

Sequence: CGGGGGGGC (cysteine pairing not given here) [Cy7-control, reference compound]
- Fluorescence signal in cells by confocal microscopy [1]: no fluorescence response

Sequence: CRWYDENAC (disulfide 1-9 (inferred)) [Cy5-RWY]
- Homing of probe to HCC lesions (NIRF) [2]: specifically homed to HCC lesions

Sequence: CRWYDENAC (disulfide 1-9 (inferred)) [RWY]
- Binding to integrin a6 [3]: high specificity and affinity

Sequence: CRWYDENAC (disulfide 1-9 (inferred)) [Cy7-RWY]
- Cytotoxicity (cell viability, CCK-8) [4]: no significant cytotoxicity
- Cell and tissue damage in major organs (H&E) [5]: did not find significant cell and tissue damage
- Renal clearance [6]: fast renal clearance
- Fluorescence signal in cells by confocal microscopy [1]: Strong red fluorescence signals
- Time at which NIRF and PA signals in the tumor peaked [7]: 24 h
- Time at which NIRF and PA signals started to accumulate in the tumor [7]: 2 h
- Ex vivo fluorescence signal in tumors [8]: high level of the fluorescence signal
- Time at which tumor fluorescence signal reached a steady level [9]: 6 h
